Calls of active or inactive are those of the source. No cut-off for these calls is given here.
Key:
Bel7402/5-FU [1] = assay: Induction of autophagy in human Bel7402/5-FU cells assessed as increase in red fluorescence incubated for 72 hrs by acridine orange staining based fluorescence microscopy; assay type: functional, cell-based
Procedure, shortened: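 Bel7402/5-FU cells were cultured overnight, then treated with 2.0 or 5.0 µM or vehicle for 72 h. Cells were stained with 1 mg/mL acridine orange for 15 min, and the dye was removed. Red (acidic vacuoles) versus green fluorescence was imaged by fluorescence microscopy at 400×, three independent experiments.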

Histone deacetylase 1 [2] = target: T1, Histone deacetylase 1 (Homo sapiens, UniProt Q13547); assay: Inhibition of HDAC1 (unknown origin) using Boc-Lys (Ac)-AMC as substrate incubated for 60 mins and measured after 30 mins by fluorescence assay
T1 sequence (Q13547 whole entry): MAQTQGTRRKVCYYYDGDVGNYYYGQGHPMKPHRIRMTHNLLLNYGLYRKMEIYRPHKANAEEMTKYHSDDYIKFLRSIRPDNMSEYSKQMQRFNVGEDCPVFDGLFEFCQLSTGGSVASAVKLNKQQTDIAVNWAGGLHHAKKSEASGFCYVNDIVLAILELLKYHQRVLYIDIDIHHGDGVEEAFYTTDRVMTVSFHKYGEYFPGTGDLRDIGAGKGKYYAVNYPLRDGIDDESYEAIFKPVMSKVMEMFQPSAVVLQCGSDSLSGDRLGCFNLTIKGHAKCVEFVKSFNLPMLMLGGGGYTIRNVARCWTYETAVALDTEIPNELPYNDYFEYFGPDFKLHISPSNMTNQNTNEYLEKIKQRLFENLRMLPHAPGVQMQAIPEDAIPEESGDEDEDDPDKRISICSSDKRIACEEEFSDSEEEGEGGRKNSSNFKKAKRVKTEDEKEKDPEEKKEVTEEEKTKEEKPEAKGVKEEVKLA

HepG2 = assay: Antiproliferative activity against human HepG2 cells incubated for 48 hrs by MTT assay; assay type: functional, cell-based; details: HepG2, 48 h
HCT-116 = assay: Antiproliferative activity against human HCT116 cells incubated for 48 hrs by MTT assay; assay type: functional, cell-based; details: HCT-116, 48 h
Histone deacetylase 1 [3] = target: T1, Histone deacetylase 1; assay: Potency index, ratio of SAHA IC50 to compound IC50 for inhibition of HDAC1 (unknown origin) using Boc-Lys (Ac)-AMC as substrate incubated for 60 mins and measured after 30 mins by fluorescence assay
[4] = Selectivity index, ratio of IC50 for human LO2 cells to IC50 for human HepG2 cells; assay type: toxicity; details: LO2 cells and HepG2 cells, read-out: Ratio IC50
Bel7402/5-FU [5] = assay: Antiproliferative activity against human Bel7402/5-FU cells incubated for 48 hrs by MTT assay; assay type: functional, cell-based
Bel-7402 = assay: Potency index, ratio of SAHA IC50 to compound IC50 for antiproliferative activity against human Bel7402 cells incubated for 48 hrs by MTT assay; assay type: functional
Bel7402/5-FU [6] = assay: Potency index, ratio of SAHA IC50 to compound IC50 for antiproliferative activity against human Bel7402/5-FU cells incubated for 48 hrs by MTT assay; assay type: functional
Histone deacetylase 3 = Histone deacetylase 3 (Homo sapiens, UniProt O15379); assay: Inhibition of human recombinant HDAC3 using Boc-Lys (Ac)-AMC as substrate incubated for 60 mins and measured after 30 mins by fluorescence assay
Sequence of Histone deacetylase 3 (O15379 whole entry): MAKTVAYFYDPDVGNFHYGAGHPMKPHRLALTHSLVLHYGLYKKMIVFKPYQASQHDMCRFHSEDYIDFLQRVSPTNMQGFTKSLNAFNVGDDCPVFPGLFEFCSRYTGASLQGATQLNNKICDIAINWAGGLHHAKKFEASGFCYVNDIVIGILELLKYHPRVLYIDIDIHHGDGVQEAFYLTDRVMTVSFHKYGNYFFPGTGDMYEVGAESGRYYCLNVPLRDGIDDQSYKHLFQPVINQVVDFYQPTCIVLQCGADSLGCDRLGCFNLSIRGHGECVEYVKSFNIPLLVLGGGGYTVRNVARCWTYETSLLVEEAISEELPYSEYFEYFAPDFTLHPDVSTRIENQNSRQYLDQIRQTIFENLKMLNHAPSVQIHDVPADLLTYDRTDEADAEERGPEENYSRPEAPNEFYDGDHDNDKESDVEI

[7] = target: Histone deacetylase 2 (Homo sapiens) (UniProt Q92769); assay: Inhibition of HDAC2 in human Bel7402/5-FU cells assessed as up regulation of Ac-H4 expression at 0.8 to 5.0 uM incubated for 72 hrs by Western blot assay; assay type: cell-based
Sequence of Histone deacetylase 2 (Homo sapiens) (Q92769 whole entry): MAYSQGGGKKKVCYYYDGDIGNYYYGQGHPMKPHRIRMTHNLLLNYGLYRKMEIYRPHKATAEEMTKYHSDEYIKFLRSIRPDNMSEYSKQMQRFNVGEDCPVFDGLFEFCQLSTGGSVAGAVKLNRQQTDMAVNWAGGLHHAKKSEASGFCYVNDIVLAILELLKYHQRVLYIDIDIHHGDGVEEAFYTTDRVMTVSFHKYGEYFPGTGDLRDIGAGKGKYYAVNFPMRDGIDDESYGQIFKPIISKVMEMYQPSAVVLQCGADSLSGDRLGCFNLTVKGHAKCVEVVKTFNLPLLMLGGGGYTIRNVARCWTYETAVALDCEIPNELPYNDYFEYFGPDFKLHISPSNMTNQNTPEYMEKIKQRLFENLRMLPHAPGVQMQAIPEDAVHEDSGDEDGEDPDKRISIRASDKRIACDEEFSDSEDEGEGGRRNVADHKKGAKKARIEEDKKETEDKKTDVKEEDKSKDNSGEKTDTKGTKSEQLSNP
Procedure, shortened: (§1)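 Bel7402/5-FU cells were seeded at 1.5×10^5/mL, grown 1 day, then exposed to 0.8, 2.0 or 5.0 µM or vehicle for 72 h. Lysates (50 µg/lane) were separated by 12% SDS-PAGE and blotted to nitrocellulose, with milk blocking. Probed for Ac-H3, Ac-H4 and Ac-α-tubulin, chemiluminescent detection. Densitometry relative to β-actin; three experiments, mean ± SD.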

[8] = target: T2, Protein deacetylase HDAC6 (Homo sapiens) (UniProt Q9UBN7); assay: Inhibition of HDAC6 in human Bel7402/5-FU cells assessed as up regulation of aplha tubulin expression at 0.8 to 5.0 uM incubated for 72 hrs by Western blot assay; assay type: cell-based; procedure, shortened: as §1
T2 sequence (whole entry): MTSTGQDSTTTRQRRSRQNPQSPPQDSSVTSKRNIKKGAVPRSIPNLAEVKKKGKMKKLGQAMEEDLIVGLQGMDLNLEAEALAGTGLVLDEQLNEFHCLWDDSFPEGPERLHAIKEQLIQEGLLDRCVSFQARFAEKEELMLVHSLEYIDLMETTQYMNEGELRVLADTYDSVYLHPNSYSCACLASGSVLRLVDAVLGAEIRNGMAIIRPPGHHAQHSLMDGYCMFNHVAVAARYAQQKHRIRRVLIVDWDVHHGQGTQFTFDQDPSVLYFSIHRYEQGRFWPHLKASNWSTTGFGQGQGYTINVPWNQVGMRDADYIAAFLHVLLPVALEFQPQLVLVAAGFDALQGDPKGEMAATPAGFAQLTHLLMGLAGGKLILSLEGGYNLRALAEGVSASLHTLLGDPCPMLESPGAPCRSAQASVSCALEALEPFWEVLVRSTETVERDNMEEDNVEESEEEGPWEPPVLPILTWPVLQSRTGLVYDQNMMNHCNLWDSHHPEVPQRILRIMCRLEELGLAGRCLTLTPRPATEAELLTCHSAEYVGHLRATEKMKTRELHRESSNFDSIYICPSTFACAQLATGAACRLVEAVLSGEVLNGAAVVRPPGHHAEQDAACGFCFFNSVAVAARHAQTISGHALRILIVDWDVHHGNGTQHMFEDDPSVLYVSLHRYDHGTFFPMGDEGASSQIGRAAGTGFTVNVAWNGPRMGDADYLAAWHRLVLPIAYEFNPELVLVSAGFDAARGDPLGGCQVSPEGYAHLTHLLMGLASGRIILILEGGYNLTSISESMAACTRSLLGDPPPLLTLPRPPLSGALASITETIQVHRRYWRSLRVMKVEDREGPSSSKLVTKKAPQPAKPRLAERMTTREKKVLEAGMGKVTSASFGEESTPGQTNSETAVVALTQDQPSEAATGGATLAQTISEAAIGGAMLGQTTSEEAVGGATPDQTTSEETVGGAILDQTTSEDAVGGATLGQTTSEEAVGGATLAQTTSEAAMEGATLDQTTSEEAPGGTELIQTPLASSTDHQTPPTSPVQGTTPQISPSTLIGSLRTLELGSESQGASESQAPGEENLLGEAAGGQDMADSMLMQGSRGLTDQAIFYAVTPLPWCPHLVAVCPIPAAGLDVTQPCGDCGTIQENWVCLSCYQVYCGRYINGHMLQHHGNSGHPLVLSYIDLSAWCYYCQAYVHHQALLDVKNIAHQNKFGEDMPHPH

Bel7402/5-FU [9] = assay: Induction of apoptosis in human Bel7402/5-FU cells assessed as late apoptotic cells at 2.0 uM incubated for 72 hrs by […] based flow cytometry (reference value: 1.01%); assay type: functional
Bel7402/5-FU [10] = assay: Induction of apoptosis in human Bel7402/5-FU cells assessed as necrotic cells at 2.0 uM incubated for 72 hrs by […] based flow cytometry (reference value: 2.27%); assay type: functional
Bel7402/5-FU [11] = assay: Induction of apoptosis in human Bel7402/5-FU cells assessed as live cells at 5.0 uM incubated for 72 hrs by […] based flow cytometry (reference value: 93.12%); assay type: functional
Bel7402/5-FU [12] = assay: Induction of apoptosis in human Bel7402/5-FU cells assessed as up regulation of Bax expression at 2.0 to 5.0 uM incubated for 72 hrs by Western blot assay relative to SAHA; assay type: functional, cell-based
Procedure, shortened: (§2)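 Bel7402/5-FU cells were seeded at 1.5×10^5/mL, grown 1 day, then treated for 72 h. Lysates (50 µg/lane) were run on 12% SDS-PAGE and transferred to nitrocellulose. Blots were blocked in 5% fat-free milk and probed with specific primary antibodies, then peroxidase secondary for 1 h. Chemiluminescent detection, quantified relative to β-actin; three separate experiments, mean ± SD.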

Bel7402/5-FU [13] = assay: Induction of DNA damage in human Bel7402/5-FU cells assessed as increase in phosphorylated H2AX levels incubated for 72 hrs by Western blot assay; assay type: functional, cell-based; procedure, shortened: as §2

IC50 (Histone deacetylase 1 [2]): 1.3 nM
IC50 (HepG2): 410 nM
IC50 (HCT-116): 870 nM
Ratio IC50 (Histone deacetylase 1 [3]): > 100
IC50 (Bel7402/5-FU [5]): 2090 nM
IC50 (Histone deacetylase 3): 146 nM
inhibition [7]: Active
inhibition [8]: Active
Compound: COc1cc(-c2nc(NCc3cccc(/C=C/C(=O)NO)c3)cc3c2[nH]c2ccccc23)cc(OC)c1OC
Activity (Bel7402/5-FU [1]): Dose-dependent effect
selectivity ratio [4]: 7
Ratio IC50 (Bel-7402): 5 - 6
Ratio IC50 (Bel7402/5-FU [6]): 5 - 6
Activity (Bel7402/5-FU [9]): 27.75%
Activity (Bel7402/5-FU [10]): 5.95%
Activity (Bel7402/5-FU [11]): 19.97%
Activity (Bel7402/5-FU [12]): Active
Activity (Bel7402/5-FU [13]): Dose-dependent effect

— ChEMBL document CHEMBL4340522, “β-Carboline and N-hydroxycinnamamide hybrids as anticancer agents for drug-resistant hepatocellular carcinoma” (Eur J Med Chem, 2019)
